Source: ChEMBL document CHEMBL4715904, “Discovery of an Anion-Dependent Farnesyltransferase Inhibitor from a Phenotypic Screen” (ACS Med Chem Lett, 2021)
Activity calls are given as the source filed them. No cut-off for these calls is given here.

What was measured:
[1] = Inhibition of recombinant rat FTase expressed in Escherichia coli using 3H-FPP and biotinylated-DESGPGCMSCKCVLS peptide as substrates incubated for 30 mins in presence of 5 mM ATP by scintillation proximity assay
Outline: (§1)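 Cell-free FTase inhibition assay, standard protocol; anion-dependent variants repeated with added anion (dimethylallyl diphosphate at increasing concentrations, or other anions) beyond the standard-protocol level.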

[2] = test system: Human immunodeficiency virus 1; experiment: Potentiation of vorinostat-induced reactivation of latent HIV-1 infected in human Jurkat 2C4 cells assessed as increase in HIV-1 transcription incubated for 24 hrs in presence of vorinostat by Steady-Glo luciferase reporter gene assay relative to control; format: functional
[3] = Inhibition of recombinant rat FTase expressed in Escherichia coli using 3H-FPP and biotinylated-DESGPGCMSCKCVLS peptide as substrates incubated for 30 mins in presence of 5 mM phosphate by scintillation proximity assay; outline: as §1
[4] = Inhibition of recombinant rat FTase expressed in Escherichia coli using 3H-FPP and biotinylated-DESGPGCMSCKCVLS peptide as substrates incubated for 30 mins by scintillation proximity assay; outline: as §1
Homo sapiens [5] = species: Homo sapiens; experiment: Binding affinity to recombinant FTase (unknown origin) assessed as change in melting temperature at 20 uM by TdF assay
[6] = Inhibition of recombinant rat FTase expressed in Escherichia coli using 3H-FPP and biotinylated-DESGPGCMSCKCVLS peptide as substrates incubated for 30 mins in presence of 2 mM DMA-PP by scintillation proximity assay; outline: as §1
[7] = test system: Human immunodeficiency virus 1; experiment: Potentiation of vorinostat-induced reactivation of latent HIV-1 infected in human Jurkat 2C4 cells assessed as increase in HIV-1 transcription incubated for 24 hrs in presence of vorinostat by Steady-Glo luciferase reporter gene assay; format: functional, organism-based; conditions: Human immunodeficiency virus 1, 2C4, 24 h
[8] = target: T1, Protein farnesyltransferase subunit beta (Homo sapiens, UniProt P49356); experiment: Displacement of (1-(2-aminoethyl)-3,5-dimethyl-1H-pyrazol-4-yl)(4-((1-neopentyl-1H-benzo[d]imidazol-2-yl)methyl)piperazin-1-yl)methanone from FNTB in vorinostat-stimulated human Jurkat 2C4 cells infected with latent HIV-1 by pull-down experiment based competitive binding assay
T1 sequence (P49356 whole entry): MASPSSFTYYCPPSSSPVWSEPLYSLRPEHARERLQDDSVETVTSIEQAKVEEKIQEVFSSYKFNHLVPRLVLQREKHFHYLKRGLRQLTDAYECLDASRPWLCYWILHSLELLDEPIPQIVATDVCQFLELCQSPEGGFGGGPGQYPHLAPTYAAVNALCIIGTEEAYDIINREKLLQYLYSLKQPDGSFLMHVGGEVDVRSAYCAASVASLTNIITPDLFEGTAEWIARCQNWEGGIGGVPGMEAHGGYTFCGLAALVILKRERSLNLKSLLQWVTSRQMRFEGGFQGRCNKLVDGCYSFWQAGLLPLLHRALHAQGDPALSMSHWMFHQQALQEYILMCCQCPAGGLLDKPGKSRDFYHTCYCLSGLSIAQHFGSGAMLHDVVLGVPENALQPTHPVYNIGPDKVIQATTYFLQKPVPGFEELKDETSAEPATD

Homo sapiens [9] = species: Homo sapiens; experiment: Binding affinity to recombinant FTase (unknown origin) assessed as melting temperature at 20 uM by TdF assay (reference value: 46.2 +/- 0.2 degreeC)
[10] = target: T2, Mitochondrial inner membrane m-AAA protease component AFG3L2 (Homo sapiens, UniProt Q9Y4W6); experiment: Displacement of (1-(2-aminoethyl)-3,5-dimethyl-1H-pyrazol-4-yl)(4-((1-neopentyl-1H-benzo[d]imidazol-2-yl)methyl)piperazin-1-yl)methanone from AFG3L2 in vorinostat-stimulated human Jurkat 2C4 cells infected with latent HIV-1 by pull-down experiment based competitive binding assay; format: tissue-based
T2 sequence (Q9Y4W6 whole entry): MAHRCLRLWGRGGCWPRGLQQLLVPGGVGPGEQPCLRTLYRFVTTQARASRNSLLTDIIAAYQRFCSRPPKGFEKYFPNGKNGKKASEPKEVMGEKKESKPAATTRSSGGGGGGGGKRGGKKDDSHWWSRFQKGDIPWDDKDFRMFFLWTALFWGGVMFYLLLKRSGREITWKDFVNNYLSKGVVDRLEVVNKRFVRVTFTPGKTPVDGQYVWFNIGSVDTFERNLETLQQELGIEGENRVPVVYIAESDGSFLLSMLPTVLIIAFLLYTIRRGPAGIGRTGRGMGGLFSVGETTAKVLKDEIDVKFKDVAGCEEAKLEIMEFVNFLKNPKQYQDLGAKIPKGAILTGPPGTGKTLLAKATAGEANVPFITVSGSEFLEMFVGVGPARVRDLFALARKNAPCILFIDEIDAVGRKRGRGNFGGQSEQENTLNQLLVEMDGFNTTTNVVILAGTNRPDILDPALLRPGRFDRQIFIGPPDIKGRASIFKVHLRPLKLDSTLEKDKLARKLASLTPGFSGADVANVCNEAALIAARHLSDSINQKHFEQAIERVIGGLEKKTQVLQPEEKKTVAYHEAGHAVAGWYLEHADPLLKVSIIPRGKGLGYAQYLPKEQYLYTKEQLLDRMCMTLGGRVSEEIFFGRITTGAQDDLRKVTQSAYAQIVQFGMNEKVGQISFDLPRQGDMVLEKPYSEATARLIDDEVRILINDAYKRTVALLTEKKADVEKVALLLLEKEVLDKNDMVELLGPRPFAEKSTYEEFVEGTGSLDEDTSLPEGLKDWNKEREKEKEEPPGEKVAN
Outline: (§2)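 Affinity matrix made by immobilizing the aminoethyl-linked probe on Sepharose beads at 5.8, 3 and 1.4 mM; beads exposed to lysates of Jurkat 2C4 cells pretreated with vorinostat (250 nM); bound proteins pulled down, with free compound competing for binding.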

[11] = Inhibition of recombinant rat FTase expressed in Escherichia coli using 3H-FPP and biotinylated-DESGPGCMSCKCVLS peptide as substrates incubated for 30 mins in presence of 1 mM DMA-PP by scintillation proximity assay; outline: as §1
[12] = target: T3, NmrA-like family domain-containing protein 1 (Homo sapiens, UniProt Q9HBL8); experiment: Displacement of (1-(2-aminoethyl)-3,5-dimethyl-1H-pyrazol-4-yl)(4-((1-neopentyl-1H-benzo[d]imidazol-2-yl)methyl)piperazin-1-yl)methanone from NMRAL1 in vorinostat-stimulated human Jurkat 2C4 cells infected with latent HIV-1 by pull-down experiment based competitive binding assay; format: tissue-based; outline: as §2
T3 sequence (Q9HBL8 whole entry, the tested form may be a part): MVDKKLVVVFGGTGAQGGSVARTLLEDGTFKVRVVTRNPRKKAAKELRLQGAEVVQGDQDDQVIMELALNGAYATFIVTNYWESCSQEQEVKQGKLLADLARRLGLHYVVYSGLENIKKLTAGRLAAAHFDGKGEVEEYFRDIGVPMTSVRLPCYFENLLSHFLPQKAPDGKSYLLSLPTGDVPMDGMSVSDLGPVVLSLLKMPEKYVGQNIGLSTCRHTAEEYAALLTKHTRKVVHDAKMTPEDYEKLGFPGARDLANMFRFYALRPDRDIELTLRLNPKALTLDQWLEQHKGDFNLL

[13] = Inhibition of recombinant rat FTase expressed in Escherichia coli using 3H-FPP and biotinylated-DESGPGCMSCKCVLS peptide as substrates incubated for 30 mins in presence of 5 mM pyrophosphate by scintillation proximity assay; outline: as §1
[14] = test system: Human immunodeficiency virus 1; experiment: Reactivation of latent HIV-1 infected in human Jurkat 2C4 cells assessed as increase in HIV-1 transcription incubated for 24 hrs by Steady-Glo luciferase reporter gene assay; format: functional, organism-based; conditions: for EC50: Human immunodeficiency virus 1, 2C4, 24 h
Outline: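 Jurkat 2C4 latent HIV reporter line (minimal provirus, Tat H12L, LTR-driven luciferase); latency reversal measured as increase in luciferase luminescence in cell lysates.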

[15] = target: T4, Protein farnesyltransferase/geranylgeranyltransferase type-1 subunit alpha (Homo sapiens, UniProt P49354); experiment: Displacement of (1-(2-aminoethyl)-3,5-dimethyl-1H-pyrazol-4-yl)(4-((1-neopentyl-1H-benzo[d]imidazol-2-yl)methyl)piperazin-1-yl)methanone from FNTA in vorinostat-stimulated human Jurkat 2C4 cells infected with latent HIV-1 by pull-down experiment based competitive binding assay
[16] = Inhibition of recombinant rat FTase expressed in Escherichia coli using 3H-FPP and biotinylated-DESGPGCMSCKCVLS peptide as substrates incubated for 30 mins in presence of 5 mM DMA-PP by scintillation proximity assay; outline: as §1
[17] = Inhibition of rat recombinant FTase expressed in Escherichia coli using 3H-FPP and biotinylated-DESGPGCMSCKCVLS peptide as substrates incubated for 30 mins in presence of 5 mM thiosulfate by scintillation proximity assay; outline: as §1
[18] = target: T1, Protein farnesyltransferase subunit beta; experiment: Displacement of (4-((1-neopentyl-1H-benzo[d]imidazol-2-yl)methyl)piperazin-1-yl)(1,3,5-trimethyl-1H-pyrazol-4-yl)methanone from FNTB in vorinostat-stimulated human Jurkat 2C4 cells infected with latent HIV-1 by pull-down experiment based competitive binding assay; format: tissue-based; outline: as §2
[19] = target: T4, Protein farnesyltransferase/geranylgeranyltransferase type-1 subunit alpha; experiment: Displacement of (4-((1-neopentyl-1H-benzo[d]imidazol-2-yl)methyl)piperazin-1-yl)(1,3,5-trimethyl-1H-pyrazol-4-yl)methanone from FNTA in vorinostat-stimulated human Jurkat 2C4 cells infected with latent HIV-1 by pull-down experiment based competitive binding assay; outline: as §2
[20] = target: T2, Mitochondrial inner membrane m-AAA protease component AFG3L2; experiment: Displacement of (4-((1-neopentyl-1H-benzo[d]imidazol-2-yl)methyl)piperazin-1-yl)(1,3,5-trimethyl-1H-pyrazol-4-yl)methanone from AFG3L2 in vorinostat-stimulated human Jurkat 2C4 cells infected with latent HIV-1 by pull-down experiment based competitive binding assay; format: tissue-based; outline: as §2
[21] = target: T3, NmrA-like family domain-containing protein 1; experiment: Displacement of (4-((1-neopentyl-1H-benzo[d]imidazol-2-yl)methyl)piperazin-1-yl)(1,3,5-trimethyl-1H-pyrazol-4-yl)methanone from NMRAL1 in vorinostat-stimulated human Jurkat 2C4 cells infected with latent HIV-1 by pull-down experiment based competitive binding assay; format: tissue-based; outline: as §2

Row | Structure (SMILES) | IC50 [1] [µM] | Activity [2] [%] | IC50 [3] [µM] | IC50 [4] [µM] | ΔTm (Homo sapiens [5]) [°C] | IC50 [6] [µM] | EC50 [7] [µM] | IC50 [11] [µM] | IC50 [13] [µM] | EC50 [14] [µM] | IC50 [16] [µM] | IC50 [17] [µM] | other results
1 | Cc1nn(C)c(C)c1C(=O)N1CCN(Cc2nc3ccccc3n2CC(C)(C)C)CC1 | 0.25 | 100 | 1.3 | ≥ 20 | 4.2 | 0.9 | 0.34 | 1 | 2.5 | > 8 | 0.5 | 2.1 | Kd [8]: 0.475 µM; Tm (Homo sapiens [9]): 50.4 °C; Kd [10]: 19 µM; Kd [12]: 19 µM; Kd [15]: 0.34 µM
2 | CC(=O)NCCn1nc(C)c(C(=O)N2CCN(Cc3nc4ccccc4n3CC(C)(C)C)CC2)c1C |  |  |  |  |  |  | 1.1 |  |  | > 8 |  |  | 
3 | CCn1c(CN2CCN(C(=O)c3c(C)nn(C)c3C)CC2)nc2ccccc21 | > 40 |  | > 40 |  | 2 |  | > 8 |  | > 40 | > 8 |  | > 40 | inhibition [18]: inactive; inhibition [19]: inactive; inhibition [20]: inactive; inhibition [21]: inactive
4 | N#Cc1ccc(Cn2cncc2CN2CCN(c3cccc(Cl)c3)C(=O)C2)cc1 [L-778123 FREE BASE] | 0.05 | 100 | 0.07 | 0.05 |  | 0.1 | 0.17 | 0.04 | 0.07 |  | 0.07 | 0.05 | Activity [14]: Active
